The text below walks through data of publication PMC9851031 (ACS Omega, 2023).

Holding throughout (format): in vivo
In series [1] the test system is MES-induced seizure in albino mice. In words: Maximum electroshock. The settings on record: i.p. in mice, 4.0 h; doses 30, 100, 300 mg/kg. The method in brief:
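Albino mice, fasted overnight, received test compound i.p. in PEG-200 at 30, 100 and 300 mg/kg. Electroshock was 60-cycle alternating current, 50 mA for 0.25 s, delivered via ear-clip electrodes, with testing at 0.5 and 4 h after dosing. Protection meant abolition of hind limb tonic extension. The minimum dose protecting more than half of animals (n = 5) was recorded.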

A further series concerns Swiss albino mice. In words: Acute toxicity. The settings on record: for number of animals dead/tot number of animals tested: i.p., observed 24 h. The gist of the method:
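Albino mice, five per cage, on a 12 h light/dark cycle, fasted overnight. Acute toxic-class testing followed OECD 423. Deaths and signs of toxicity were recorded after dosing to estimate the median lethal dose.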

The next series has as its system albino mice. The series is described as follows: Rotarod neurotoxicity test. Particulars: doses 30, 100, 300 mg/kg; for neurotoxicity minimum dose: i.p. in mice. The gist of the method:
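Albino mice of either sex, housed five per cage on a 12 h light/dark cycle and fasted overnight, were first trained to balance on a 3.2 cm diameter rod turning at 6 rpm. Trained mice then received test compound i.p. in PEG-200 at 30, 100 or 300 mg/kg. Neurotoxicity was scored as failure to stay on the rod for at least 1 min in each of three successive trials.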
For orientation: The rotarod test checks motor coordination on a turning rod.

The subject of another series is mice. The series is described as follows: Antidepressant activity: locomotor activity by actophotometer. Particulars: for % reduction in locomotor activity / locomotor activity score, after treatment means ± SEM: n = 5, 5 min; for depressant effect (in words): actophotometer, 100 mg/kg. The method in brief:
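Actophotometer test in mice. Test compound at 100 mg/kg or diazepam standard was given intraperitoneally. Locomotor activity scores were taken at baseline and after treatment over a 5 min span, n = 5. Percent reduction in locomotor activity was calculated against control. Data are mean ± SEM, analysed by one-way ANOVA with Dunnett's test.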

[2] abbreviates: 100 mg/kg, after a few minutes of administration.

For `COc1ccc(-c2nnc(COc3cc(-c4nc5ccccc5s4)ccc3OC)o2)cc1` [6b, 2-{4-Methoxy-3-[5-(4-methoxy-phenyl)-[1,3,4]oxadiazol-2-ylmethoxy]-phenyl}-benzothiazole], the “HLTE (MES) minimum dose for antiepileptic potential” value (“HLTE (MES) minimum dose” below) in series [1] is listed as “failed to exhibit activity”. For the same molecule, the “number of animals dead/tot number of animals tested” value in the series on Swiss albino mice (dosage 5 mg/kg), in the series with Swiss albino mice (dosage 30 mg/kg), in the series on Swiss albino mice (dosage 100 mg/kg) and with Swiss albino mice (dosage 300 mg/kg) was 0/3 in each case.

In the case of `O=C1NC(=O)C(c2ccccc2)(c2ccccc2)N1` [phenytoin, reference compound], the “number of animals dead/tot number of animals tested” value in the series with Swiss albino mice (dosage 5 mg/kg), in the series with Swiss albino mice (dosage 30 mg/kg), with Swiss albino mice (dosage 100 mg/kg) and in the series on Swiss albino mice (dosage 300 mg/kg) was 0/3 in each case. Further, the neurotoxicity minimum dose in the series with albino mice (0.5 h) and in the series with albino mice (4.0 h) was 100 mg/kg in each case.

In the case of `COc1ccc(-c2nc3ccccc3s2)cc1OCc1nnc(-c2ccc(Cl)cc2)o1` [6g, 2-{3-[5-(4-Chloro-phenyl)-[1,3,4]oxadiazol-2-ylmethoxy]-4-methoxy-phenyl}-benzothiazole], in the series with Swiss albino mice (300 mg/kg body weight, 24 h), the acute toxicity observation entry is listed as “mortality with involuntary movements”. For the same molecule, the “number of animals dead/tot number of animals tested” value in the series with Swiss albino mice (dosage 5 mg/kg) is listed as 0/3; with Swiss albino mice (dosage 30 mg/kg), 0/3; in the series on Swiss albino mice (dosage 100 mg/kg) it was 0/3; with Swiss albino mice (dosage 300 mg/kg), 1/3.

Consider `COc1ccc(-c2nc3ccccc3s2)cc1OCc1nnc(-c2ccc(N(C)C)cc2)o1` [6m, {4-[5-(5-Benzothiazol-2-yl-2-methoxy-phenoxymethyl)-[1,3,4]oxadiazol-2-yl]-phenyl}-dimethylamine], for which the “HLTE (MES) minimum dose” value in series [1] was “failed to exhibit activity”. The “number of animals dead/tot number of animals tested” value in the series with Swiss albino mice (dosage 5 mg/kg), in the series with Swiss albino mice (dosage 30 mg/kg), in the series with Swiss albino mice (dosage 100 mg/kg) and in the series with Swiss albino mice (dosage 300 mg/kg) was 0/3 throughout.

On to `COc1ccc(-c2nc3ccccc3s2)cc1OCc1nnc(-c2c(OC)cccc2OC)o1` [6n, 2-{3-[5-(2,6-Dimethoxyphenyl)-[1,3,4]oxadiazol-2-ylmethoxy]-4-methoxy-phenyl}benzothiazole], for which the “number of animals dead/tot number of animals tested” value in the series on Swiss albino mice (dosage 5 mg/kg), with Swiss albino mice (dosage 30 mg/kg), in the series with Swiss albino mice (dosage 100 mg/kg) and with Swiss albino mice (dosage 300 mg/kg) was 0/3 in each case.

As for `COc1ccc(-c2nc3ccccc3s2)cc1OCc1nnc(-c2ccccc2)o1` [6d, 2-[4-Methoxy-3-(5-phenyl-[1,3,4]oxadiazol-2-ylmethoxy)-phenyl]-benzothiazole], in the series with Swiss albino mice (300 mg/kg body weight, 24 h), the acute toxicity observation entry is “mortality with involuntary movements”. Further, the “number of animals dead/tot number of animals tested” value in the series on Swiss albino mice (dosage 5 mg/kg) was 0/3; in the series with Swiss albino mice (dosage 30 mg/kg), 0/3; with Swiss albino mice (dosage 100 mg/kg), 0/3; in the series with Swiss albino mice (dosage 300 mg/kg), 2/3.

`COc1ccc(-c2nc3ccccc3s2)cc1OCc1nnc(Cc2ccccc2)o1` [6e, 2-[3-(5-Benzyl-[1,3,4]oxadiazol-2-ylmethoxy)-4-methoxy-phenyl]-benzothiazole]: the acute toxicity observation entry in the series on Swiss albino mice (setting [2]) was “slight spasmodic behavior”; in the series on Swiss albino mice (300 mg/kg body weight, 24 h) it was “mortality with involuntary movements”. In addition, the “number of animals dead/tot number of animals tested” value in the series with Swiss albino mice (dosage 5 mg/kg) is 0/3; in the series on Swiss albino mice (dosage 30 mg/kg) it was 0/3; in the series on Swiss albino mice (dosage 100 mg/kg) it was 1/3; in the series with Swiss albino mice (dosage 300 mg/kg), 1/3.

For the molecule `COc1ccc(-c2nc3ccccc3s2)cc1OCc1nnc(-c2ccc(N)cc2)o1` [6a, 4-[5-(5-Benzothiazol-2-yl-2-methoxy-phenoxymethyl)-[1,3,4]oxadiazol-2-yl]-phenylamine], the “number of animals dead/tot number of animals tested” value with Swiss albino mice (dosage 5 mg/kg), in the series with Swiss albino mice (dosage 30 mg/kg), with Swiss albino mice (dosage 100 mg/kg) and in the series with Swiss albino mice (dosage 300 mg/kg) was 0/3 each time.

For `CN1C(=O)CN=C(c2ccccc2)c2cc(Cl)ccc21` [diazepam, reference compound], in the series on mice (4 mg/kg (intraperitoneally)), the “% reduction in locomotor activity” value was found to be 80.4% and the “locomotor activity score, after treatment means ± SEM” value turned out to be 74.6 ± 2.65.

Turning to `COc1ccc(-c2nc3ccccc3s2)cc1OCc1nnc(-c2c(C)cccc2C)o1` [6k, 2-{3-[5-(2,6-Dimethylphenyl)-[1,3,4]oxadiazol-2-ylmethoxy]-4-methoxy-phenyl}-benzothiazole], the acute toxicity observation entry with Swiss albino mice (300 mg/kg body weight, 24 h) is listed as “mortality with involuntary movements”. Also, the “number of animals dead/tot number of animals tested” value is 0/3 in the series with Swiss albino mice (dosage 5 mg/kg), 0/3 with Swiss albino mice (dosage 30 mg/kg), 0/3 with Swiss albino mice (dosage 100 mg/kg) and 1/3 in the series with Swiss albino mice (dosage 300 mg/kg).

`COc1ccc(-c2nc3ccccc3s2)cc1OCc1nnc(-c2ccc(Br)cc2)o1` [6c, 2-{3-[5-(4-Bromo-phenyl)-[1,3,4]oxadiazol-2-ylmethoxy]-4-methoxy-phenyl}-benzothiazole]: the “HLTE (MES) minimum dose” value in series [1] is recorded as “failed to exhibit activity”. For the same molecule, the acute toxicity observation result with Swiss albino mice (setting [2]) is reported as “slight spasmodic behavior”; in the series on Swiss albino mice (300 mg/kg body weight, 24 h), “mortality with involuntary movements”. Moreover, the “number of animals dead/tot number of animals tested” value in the series with Swiss albino mice (dosage 5 mg/kg) was 0/3; in the series with Swiss albino mice (dosage 30 mg/kg), 0/3; with Swiss albino mice (dosage 100 mg/kg), 1/3; with Swiss albino mice (dosage 300 mg/kg), 2/3. The neurotoxicity minimum dose in the series on albino mice (0.5 h) and in the series on albino mice (4.0 h) was 300 mg/kg in each case.

`COc1ccc(-c2nc3ccccc3s2)cc1OCc1nnc(-c2ccc(O)cc2)o1` [6l, 4-[5-(5-Benzothiazol-2-yl-2-methoxy-phenoxymethyl)-[1,3,4]oxadiazol-2-yl]-phenol]: the “number of animals dead/tot number of animals tested” value with Swiss albino mice (dosage 5 mg/kg), with Swiss albino mice (dosage 30 mg/kg), in the series with Swiss albino mice (dosage 100 mg/kg) and with Swiss albino mice (dosage 300 mg/kg) was 0/3 each time. Further, the “depressant effect (in words)” value in the series on mice is on record as “not depressants”. Also, the “% reduction in locomotor activity” value in the series with mice (dose 100 mg/kg) worked out at 0.73%. Also, the “locomotor activity score, after treatment means ± SEM” value in the series with mice (dose 100 mg/kg) was 375.8 ± 3.65^ns. For the same molecule, in the series with albino mice, the “neurotoxicity (in words)” value is listed as “no neurotoxicity”.

With `COc1ccc(-c2nc3ccccc3s2)cc1OCc1nnc(-c2ccc([N+](=O)[O-])cc2)o1` [6h, 2-{4-Methoxy-3-[5-(4-nitro-phenyl)-[1,3,4]oxadiazol-2-ylmethoxy]-phenyl}-benzothiazole], the “number of animals dead/tot number of animals tested” value in the series on Swiss albino mice (dosage 5 mg/kg), in the series with Swiss albino mice (dosage 30 mg/kg), in the series on Swiss albino mice (dosage 100 mg/kg) and with Swiss albino mice (dosage 300 mg/kg) was 0/3 throughout. Further, in the series with mice, the “depressant effect (in words)” value is “not depressants”. In addition, the “% reduction in locomotor activity” value in the series on mice (dose 100 mg/kg) was 0.37%. Further, in the series with mice (dose 100 mg/kg), the “locomotor activity score, after treatment means ± SEM” value is recorded as 373.4 ± 3.85^ns. Also, the “neurotoxicity (in words)” value in the series on albino mice is “no neurotoxicity”.

Consider `COc1ccc(-c2nc3ccccc3s2)cc1OCc1nnc(C(c2ccccc2)c2ccccc2)o1` [6i, 2-[3-(5-Benzhydryl-[1,3,4]oxadiazol-2-ylmethoxy)-4-methoxy-phenyl]-benzothiazole], for which, in the series with Swiss albino mice (300 mg/kg body weight, 24 h), the acute toxicity observation result is “mortality with involuntary movements”. The “number of animals dead/tot number of animals tested” value in the series on Swiss albino mice (dosage 5 mg/kg) was 0/3; in the series on Swiss albino mice (dosage 30 mg/kg), 0/3; with Swiss albino mice (dosage 100 mg/kg), 0/3; with Swiss albino mice (dosage 300 mg/kg) it was 1/3.

For `COc1ccc(-c2nc3ccccc3s2)cc1OCc1nnc(-c2cc([N+](=O)[O-])cc([N+](=O)[O-])c2O)o1` [6j, 2-[5-(5-Benzothiazol-2-yl-2-methoxy-phenoxymethyl)-[1,3,4]oxadiazol-2-yl]-4,6-dinitro-phenol], the “number of animals dead/tot number of animals tested” value with Swiss albino mice (dosage 5 mg/kg), in the series on Swiss albino mice (dosage 30 mg/kg), in the series on Swiss albino mice (dosage 100 mg/kg) and in the series with Swiss albino mice (dosage 300 mg/kg) was 0/3 in each case. For the same molecule, the “depressant effect (in words)” value in the series with mice was “not depressants”. Besides, the “% reduction in locomotor activity” value in the series with mice (dose 100 mg/kg) is 0.48%. The “locomotor activity score, after treatment means ± SEM” value in the series with mice (dose 100 mg/kg) is listed as 368.8 ± 2.63^ns. In the series with albino mice, the “neurotoxicity (in words)” value is “no neurotoxicity”.
